TRPC6 inh: inhibitors of mouse TRPC6 channel. Q61143. HEK293-TRPC6, membrane potential dye, ACh-evoked depolarization; hits give low values. B-score at 10 µM. 1.1% of 310,000 active;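 active = B-score under library mean minus 3 SD, initial fluorescence not abnormally high, positive integrated signal ratio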;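 note: B-score derived from integrated fluorescence ratio over the kinetic read; more negative B-score means stronger inhibition of depolarization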
TRPC4 potent: allosterically enhances the mouse TRPC4 cation channel; AID 2227; Q9QUQ5; B-score at 10 µM; HEK293 TRPC4beta/mu-opioid, DAMGO EC20, Fluo-4 Ca2+ flux; hits give high values; 0.42% of 310,000 active;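 active = B-score of calcium response area above 5 SD of library B-scores, with initial fluorescence ratio within 5 SD of library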;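 note: B-score of integrated fluorescence ratio over time as area under calcium response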
Target sequence (Q9QUQ5 whole entry, looked up): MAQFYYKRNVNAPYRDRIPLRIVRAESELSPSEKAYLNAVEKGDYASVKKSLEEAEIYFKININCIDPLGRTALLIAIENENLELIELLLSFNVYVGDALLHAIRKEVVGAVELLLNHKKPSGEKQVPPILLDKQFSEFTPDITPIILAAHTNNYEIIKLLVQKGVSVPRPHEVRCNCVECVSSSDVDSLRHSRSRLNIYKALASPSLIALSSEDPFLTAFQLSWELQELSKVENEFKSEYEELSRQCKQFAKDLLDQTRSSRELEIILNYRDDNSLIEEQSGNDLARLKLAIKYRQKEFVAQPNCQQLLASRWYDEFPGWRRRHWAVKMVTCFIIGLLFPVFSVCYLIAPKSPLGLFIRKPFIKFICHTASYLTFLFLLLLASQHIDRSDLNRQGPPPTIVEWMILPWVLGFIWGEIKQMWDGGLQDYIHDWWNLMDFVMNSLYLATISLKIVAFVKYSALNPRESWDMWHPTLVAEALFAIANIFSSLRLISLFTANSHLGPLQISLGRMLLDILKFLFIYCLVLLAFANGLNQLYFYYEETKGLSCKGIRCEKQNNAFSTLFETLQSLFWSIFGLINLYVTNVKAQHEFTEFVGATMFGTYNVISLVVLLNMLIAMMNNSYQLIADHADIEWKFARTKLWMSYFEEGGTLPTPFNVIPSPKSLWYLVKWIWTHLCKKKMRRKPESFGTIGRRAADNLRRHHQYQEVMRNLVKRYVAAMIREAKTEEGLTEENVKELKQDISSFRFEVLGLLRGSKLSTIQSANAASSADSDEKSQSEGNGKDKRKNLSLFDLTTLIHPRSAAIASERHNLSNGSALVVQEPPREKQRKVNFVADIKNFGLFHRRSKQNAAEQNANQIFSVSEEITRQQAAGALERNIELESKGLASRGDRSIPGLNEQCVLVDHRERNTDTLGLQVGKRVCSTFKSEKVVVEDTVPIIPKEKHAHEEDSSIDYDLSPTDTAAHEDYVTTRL
TRPC4 block: inhibitors of mouse TRPC4 channel; Q9QUQ5; HEK293 TRPC4beta/mu-opioid, DAMGO-evoked Fluo4 calcium flux; hits give low values; B-score at 10 µM; 0.39% of 300,000 active; AID 2247;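 active = B-score over 3 SD under the library average, no early fluorescence shift, positive overall ratio signal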
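Material: HEK293 cells with stable TRPC4beta plus mu-opioid receptor expression / Probe or stimulus: DAMGO in two steps, submaximal then maximal / Compound: single concentration per test compound / Technique: kinetic Fluo4 fluorescence imaging of calcium influx / Read-out: per-well B score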
Yeast superoxide: caloric restriction mimetics inhibiting age-related superoxide in yeast. S. cerevisiae aged cells, superoxide DHE fluorescence; hits give low values. superoxide response (% of plate mean), % at 10 µM. 0.18% of 330,000 active. AID 2690;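 active = superoxide response under a set limit, about three screen SD below normal, cut at about 65% in these data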;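 note: yeast aged for seven days with compound at 30 °C before DHE staining; 100% = average MFI of all compound-treated wells on the plate with controls excluded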
TRPC6 act: activates the mouse TRPC6 cation channel; HEK293-TRPC6 membrane potential dye fluorescence; hits give high values; B-score at 10 µM; 0.13% of 310,000 active;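 active = B-score of the integrated fluorescence ratio above library mean plus 3 SD, and starting fluorescence ratio within library mean plus 5 SD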;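 note: higher score means more depolarization so channel activation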
TRPC4 agonist: opens the mouse TRPC4 cation channel; B-score at 10 µM; HEK293 TRPC4beta/mu-opioid, Fluo4 calcium fluorescence; hits give high values; AID 2237; Q9QUQ5; 0.49% of 310,000 active;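 active = B-score above 5 SD of library B-scores, and initial fluorescence ratio not above library mean plus 5 SD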;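 note: positive B-score marks a calcium rise read as TRPC4 activation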
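Assay system: HEK293 cells stably co-expressing mouse TRPC4beta and mu-opioid receptor / Timing: Fluo4 dye loading 45 min at room temperature, 110 s recording / Signal: Fluo4 calcium-sensitive dye fluorescence, kinetic, 1 Hz baseline / Read-out: integrated baseline-normalised fluorescence ratio, converted to per-well B score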
HEK293 MPD ctr: checks TRPC6 modulator effects in parental HEK293 cells. shares compounds with TRPC6 inh. membrane potential dye fluorescence. membrane potential signal change, % at 10 µM. 51% of 2,400 active. AID 488924;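 active = membrane potential signal moves up or down beyond 5 SD from buffer-only wells, on both duplicate plates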
HEK293 MPD ctr 2: second check of TRPC6 modulator effects in parental HEK293 cells; shares compounds with TRPC6 inh; membrane potential dye fluorescence; after compound, maximal acetylcholine stimulation; inhibition, % at 10 µM; 14% of 2,400 active; AID 488926;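 active = membrane potential signal drops by more than 5 SD from the mean control signal, in both duplicate plates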;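 note: plate controls were acetylcholine ECmax control wells for no effect and buffer only wells for full effect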
TRPC4/MOR mod: tests whether TRPC6 modulators also affect mouse TRPC4; shares compounds with TRPC6 inh; HEK293 TRPC4/mu-opioid, membrane potential fluorescence; percent change from control (negative = decrease, positive = increase), % at 10 µM; 69% of 2,400 active;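 active = membrane potential signal moved up or down beyond 5 SD of buffer control wells, in both duplicate plates, actives on both sides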;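 note: plate controls were assay buffer wells for no effect and DAMGO maximal-effect wells for full effect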
TRPC4/MOR inh 2: second check of whether TRPC6 modulators also affect mouse TRPC4 | shares compounds with TRPC6 inh | HEK293 TRPC4/mu-opioid, membrane potential dye fluorescence; stimulated with maximal-effect DAMGO | inhibition, % at 10 µM | 55% of 2,400 active;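 active = drop in membrane potential signal beyond 5 SD of the control wells in both duplicate plates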;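 note: TRPC4 counter screen for TRPC6 hits run under conditions tuned for TRPC6 not TRPC4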
TRPC6 inh conf: confirmation of mouse TRPC6 inhibitors | shares compounds with TRPC6 inh | HEK293-TRPC6, membrane potential dye, ACh-evoked depolarization | inhibition, % at 10 µM | 43% of 3,300 active;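 active = fluorescence ratio falls more than 5 SD below the full-stimulation control mean, in both duplicate runs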;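 note: integrated fluorescence ratio of peak minus minimum over baseline after agonist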
TRPC6 act conf: confirmation of mouse TRPC6 activators | shares compounds with TRPC6 inh | HEK293-TRPC6 membrane potential dye fluorescence, FDSS | activation, % at 10 µM | 11% of 2,800 active;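 active = ratio signal rise beyond 5 SD above unstimulated control wells' mean, seen in both duplicate runs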;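 note: plate controls were buffer EC0 wells for no effect and acetylcholine ECmax response for full effect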
Numbers without * were called inactive; i = inactive; . = no result given; + = active, no number. Shown are actives, neighbours in structure and some others; about 2.3% of the full set was active somewhere.

SMILES | TRPC6 inh | TRPC4 potent | TRPC4 block | Yeast superoxide | TRPC6 act | TRPC4 agonist | HEK293 MPD ctr | HEK293 MPD ctr 2 | TRPC4/MOR mod | TRPC4/MOR inh 2 | TRPC6 inh conf | TRPC6 act conf
Cc1cc(Nc2cccc(F)c2)n2c(n1)nc1ccccc12 | i | i | i | 86 | i | i | . | . | . | . | . | .
COc1ccccc1C(CNc1ncnc2sc(C)c(C)c12)N(C)C (centres undefined) | i | i | i | 98 | i | i | . | . | . | . | . | .
N#Cc1c(NCCN)nc(-c2ccccc2)c2c1CCCC2 | -6.2* | i | i | 97 | i | i | i | i | i | 85%* | 67%* | i
CCN1CCc2nc(NC(=O)c3ccccc3)sc2C1 | i | i | i | 89 | i | i | . | . | . | . | . | .
COc1ccc(/C(N)=N/OC(=O)Cc2cccs2)cc1 | i | i | i | 99 | i | i | . | . | . | . | . | .
COc1cc(NC(N)=S)c(OC)cc1Cl | i | i | i | 100 | i | i | . | . | . | . | . | .
CCOC(=O)C1CCN(C(=O)c2sc3nc(C)nc(N4CCC(C)CC4)c3c2C)CC1 | -9* | i | i | 93 | 14* | i | 198%* | i | 30%* | i | 78%* | 127%*
Cc1ccc(-c2noc(CCC(=O)N3CCCc4ccccc43)n2)cc1 | -6.4* | i | i | 94 | i | i | 104%* | i | 12%* | i | 66%* | .
CN(C)CCSc1nc(-c2ccccc2)nc2c1CCC2 | i | i | i | 99 | i | i | . | . | . | . | . | .
CCCSc1nc(C)c2cc(C)cc(C)c2n1 | i | i | i | 101 | i | i | . | . | . | . | . | .
CCOc1ccc(NC(C)c2cc(Cl)ccc2O)cc1 (centres undefined) | -5.2* | i | i | 87 | i | i | i | i | -15%* | 38%* | i | i
N#CCCN(CCC#N)C(=O)c1ccc(Cl)cc1 | -14* | i | i | 100 | i | i | i | i | i | i | i | i
COc1cccc(CN2CCN(C3CCN(c4ccccc4C)CC3)CC2CCO)c1 (centres undefined) | i | i | i | 103 | i | i | . | . | . | . | . | .
OC(CNCc1ccccc1)(c1ccc(F)cc1)c1ccc(F)cc1 | -5.3* | i | i | 113 | i | i | 160%* | i | 36%* | 56%* | i | .
C=CCNc1nc(NCc2ccccc2)c(C#N)c2c1CN(C)CC2 | -6.5* | i | i | 85 | i | i | -75%* | i | -21%* | 46%* | i | i
CC(=O)c1cccc(NC(=O)c2cc3nc(C)cc(C)n3n2)c1 | -5.1* | i | i | 104 | i | i | i | i | i | i | i | i
C=C(C)Cn1c(CCNC(=O)C(C)(C)C)nc2ccccc21 | i | i | i | 100 | i | i | . | . | . | . | . | .
CCOC(=O)c1cc2c(=O)n3ccccc3nc2n(Cc2ccccc2)c1=N | -7.9* | i | i | 109 | i | i | -146%* | i | -32%* | 42%* | i | i
COC(=O)CCC(=O)COc1ccc(OC)cc1C#N | . | . | . | 95 | . | . | . | . | . | . | . | .
CCCC(c1nnnn1Cc1cccs1)N1CCN(C)CC1 (centres undefined) | i | i | i | 104 | i | i | . | . | . | . | . | .
COC(=O)C1=NN(C(=O)c2cccc(Br)c2)C(O)(c2ccc(Cl)cc2)C1 (centres undefined) | i | i | i | 114 | 30* | 100* | 457%* | i | 94%* | i | . | 326%*
CCOc1cc(C)c(Cl)cc1S(=O)(=O)N1CCCC1 | i | i | i | 107 | i | i | . | . | . | . | . | .
O=C(Cc1ccccc1Cl)Nc1ccc(S(=O)(=O)N2CCOCC2)cc1 | i | i | i | 103 | i | i | . | . | . | . | . | .
Cc1ccccc1Nc1c(-c2cccnc2)nc2ccccn12 | -5.6* | i | i | 99 | i | i | -132%* | i | -14%* | 66%* | i | i
CCOc1ccc(-c2nnc(-c3ccncc3)o2)cc1OCC | -5.5* | i | i | 100 | i | i | -173%* | i | -36%* | 32%* | i | i
Cc1[nH]nc(-c2ccc(O)cc2O)c1-c1ccc(Cl)cc1 | -5.8* | i | -7* | 94 | i | i | -79%* | i | -22%* | 80%* | i | i
CC1=Nc2ccccc2/C1=C/c1sc(=N)n(-c2nccs2)c1O | i | i | i | 116 | 36* | i | 714%* | i | 110%* | i | i | 192%*
C/C(=N\O)c1ccc(Cl)c(Cl)c1 | i | i | i | 98 | i | i | . | . | . | . | . | .

Assay outcomes as filed in PubChem BioAssay.
